Source: ChEMBL document CHEMBL3751813, “Nonpeptidic Amphiphilic Xanthone Derivatives: Structure-Activity Relationship and Membrane-Targeting Properties” (J Med Chem, 2016)
Values after ≈ are worked out from the molar mass of the structure shown.

Assays:
Bacillus cereus = assay: Antibacterial activity against clinical isolates of Bacillus cereus ATCC 11778 after 24 hrs by […]; assay type: functional; conditions: ATCC 11778, 24 h
[1] = Selectivity index, ratio of HC50 for hemolytic activity against New Zealand white rabbit RBC to MIC for clinical isolates of Staphylococcus aureus DM4001
Staphylococcus aureus [2] = assay: Antibacterial activity against clinical isolates of Staphylococcus aureus DM4001R after 24 hrs by […]; assay type: functional
[3] = Membrane permeabilization activity assessed as release of calcein from DOPE/DOPG liposomes at lipid:compound ratio of 8 incubated for 30 mins by fluorescence assay; assay type: ADME; conditions: 0.5 h
In short: (§1)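 Freeze-thawed, extruded, then gel-filtered. Final lipid 50 µM with compound added from DMF (<0.2%). Fluorescence at ex 490/em 520 nm over 30 min; 0.1% Triton X-100 defined 100% lysis.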

[4] = Hemolytic activity against New Zealand white rabbit RBC after 1 hr by microplate reader analysis; assay type: ADME, cell-based, Oryctolagus cuniculus, Erythrocyte; conditions: rabbit red blood cells
In short: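 Rabbit RBCs spun from serum at 3,000 rpm for 10 min and washed twice in PBS. Mixed with compound in DMF at 4% v/v RBCs, 1 h at 37 °C. After centrifugation, hemoglobin in the supernatant read at 576 nm. 2% Triton X-100 was the positive control and 1% DMF the negative control.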

Staphylococcus aureus [5] = assay: Antibacterial activity against clinical isolates of methicillin-resistant Staphylococcus aureus DM9808R after 24 hrs by […]; assay type: functional
[6] = Membrane permeabilization activity assessed as release of calcein from DOPE/DOPG liposomes at lipid:compound ratio of 16 incubated for 30 mins by fluorescence assay; assay type: ADME; conditions: 0.5 h; in short: as §1
Staphylococcus aureus [7] = assay: Antibacterial activity against clinical isolates of methicillin-resistant Staphylococcus aureus DM21455 after 24 hrs by […]; assay type: functional; conditions: DM21455, 24 h
Staphylococcus aureus [8] = assay: Bactericidal activity against clinical isolates of Staphylococcus aureus DM4001 assessed as log reduction in viability at 2 times MIC measured over 300 mins by time kill kinetic study; assay type: functional
In short: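 Colonies from 18–22 h TSA plates suspended in 0.31 mM phosphate buffer pH 7.2 at 10^5–10^6 CFU/mL. Treated at 1×, 2× and 4× MIC at 35 °C, sampled at 10 min, 30 min, 1 h, 2 h and 5 h. Ten-fold dilutions spread on MHA, 35 °C for 48–72 h, colonies counted. Detection limit 100 CFU/mL; bactericidal means 3-log drop versus untreated.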

[9] = Cytotoxicity in human corneal fibroblasts at 0.5 times MIC incubated for 4 hrs by LDH release assay relative to control; conditions: corneal fibroblast
Staphylococcus aureus [10] = assay: Induction of membrane permeabilization in clinical isolates of Staphylococcus aureus DM4001 at MIC by SYTOX green uptake assay; assay type: functional
In short: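 Exponential-phase cells washed twice in 20 mM PBS pH 7 and adjusted to OD620 0.09. Given 3 µM SYTOX Green and kept in the dark until fluorescence was stable, then compound added. Fluorescence followed in a stirred cuvette at ex 504/em 523 nm. Melittin 10 µg/mL was the positive control. Run at least twice; one run reported.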

Staphylococcus aureus [11] = assay: Bactericidal activity against clinical isolates of Staphylococcus aureus DM4001 assessed as log reduction in viability at 4 times MIC measured over 30 mins by time kill kinetic study; assay type: functional
In short: (§2)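 Cells from colonies on an 18–22 h TSA plate, suspended in 0.31 mM phosphate buffer pH 7.2 at 10^5–10^6 CFU/mL. Dosed at 1×, 2× and 4× MIC at 35 °C. Aliquots taken at 10 min, 30 min, 1 h, 2 h and 5 h, diluted ten-fold serially, spread on MHA and counted after 48–72 h at 35 °C. Detection limit 100 CFU/mL. Bactericidal means a 3-log drop versus untreated control.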

[12] = Cytotoxicity in human corneal fibroblasts assessed as cell viability at 0.5 times MIC incubated for 4 hrs by luminescent cell viability assay relative to control; parameters: species or system Corneal fibroblast; conditions: read-out: Activity
In short: (§3)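 Cells plated at 10,000 per well and exposed 4 h in 100 µL. Plate equilibrated to 22 °C for 30 min, then read with CellTiter-Glo luminescence. 1% Triton X-100 set minimal viability and 0.5% DMF served as negative control. Viability computed relative to these controls.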

[13] = Cytotoxicity in human corneal fibroblasts at 2 times MIC incubated for 4 hrs by LDH release assay relative to control; conditions: corneal fibroblast
Staphylococcus aureus [14] = assay: Bactericidal activity against clinical isolates of Staphylococcus aureus DM4001 at 4 times MIC measured over 30 mins by time kill kinetic study; assay type: functional; in short: as §2
[15] = Cytotoxicity in human corneal fibroblasts at 4 times MIC incubated for 4 hrs by LDH release assay relative to control; conditions: corneal fibroblast
Staphylococcus aureus [16] = assay: Bactericidal activity against clinical isolates of Staphylococcus aureus DM4001 at 2 times MIC measured over 300 mins by time kill kinetic study; assay type: functional; in short: as §2
[17] = Cytotoxicity in human corneal fibroblasts at MIC incubated for 4 hrs by LDH release assay relative to control; conditions: corneal fibroblast
[18] = Cytotoxicity in human corneal fibroblasts assessed as cell viability at 4 times MIC incubated for 4 hrs by luminescent cell viability assay relative to control; parameters: species or system Corneal fibroblast; conditions: read-out: Activity; in short: as §3
[19] = Cytotoxicity in human corneal fibroblasts assessed as cell viability at 2 times MIC incubated for 4 hrs by luminescent cell viability assay relative to control; parameters: species or system Corneal fibroblast; conditions: read-out: Activity; in short: as §3
[20] = Cytotoxicity in human corneal fibroblasts assessed as cell viability at MIC incubated for 4 hrs by luminescent cell viability assay relative to control; parameters: species or system Corneal fibroblast; conditions: read-out: Activity; in short: as §3
Staphylococcus aureus [21] = assay: Induction of membrane permeabilization in clinical isolates of Staphylococcus aureus DM4001 assessed as ATP leakage at MIC incubated for 10 mins by firefly luciferase based luminometry analysis; assay type: functional
In short: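 Exponential-phase cells washed twice in 20 mM PBS pH 7 and set to OD620 0.3. Exposed 10 min at 37 °C, then spun at 4000 rpm for 5 min. Supernatant mixed with luciferase reagent (1 mM DTT, 0.5 mM D-luciferin, 1.25 µg/mL firefly luciferase). Luminescence read over 30 cycles.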

SMILES: CCN(CC)CCCCOc1cc2oc3cc(OCCCCN(CC)CC)c(OC)c(CCC(C)C)c3c(=O)c2c(O)c1CCC(C)C
- MIC (Bacillus cereus): 25 µg/mL (≈ 37.4 µM)
- Selectivity ratio [1]: 15.6
- MIC (Staphylococcus aureus [2]): 3.12 µg/mL (≈ 4.67 µM)
- Activity [3]: 58.6%
- HC50 at 1 h [4]: 48.6 µg/mL
- MIC (Staphylococcus aureus [5]): 12.5 µg/mL (≈ 18.7 µM)
- Activity [6]: 20.1%
- MIC (Staphylococcus aureus [7]): 25 µg/mL (≈ 37.4 µM)

SMILES: COc1c(OCCCCN)cc2oc3cc(OCCCCN)c(CC=C(C)C)c(O)c3c(=O)c2c1CC=C(C)C
- LCK (Staphylococcus aureus [8]): 3
- Activity [9]: -0.7%
- Activity (Staphylococcus aureus [10]): 1497 cps
- LCK (Staphylococcus aureus [11]): 3
- MIC (Bacillus cereus): 3.12 µg/mL (≈ 5.65 µM)
- Selectivity ratio [1]: 51.4
- viability at 4 h, 0.5 times MIC [12]: 98.5%
- Activity [13]: -0.5%
- Activity (Staphylococcus aureus [14]): 99.9%
- Activity [15]: 0.9%
- MIC (Staphylococcus aureus [2]): 1.56 µg/mL (≈ 2.82 µM)
- Activity (Staphylococcus aureus [16]): 99.9%
- Activity [17]: -1%
- HC50 at 1 h [4]: 80.2 µg/mL
- MIC (Staphylococcus aureus [5]): 3.12 µg/mL (≈ 5.65 µM)
- viability at 4 h, 4 times MIC [18]: 90.3%
- viability at 4 h, 2 times MIC [19]: 90.7%
- viability at 4 h, 1 times MIC [20]: 91.7%
- Activity (Staphylococcus aureus [21]): 210 nM
- MIC (Staphylococcus aureus [7]): 1.56 µg/mL (≈ 2.82 µM)
